Reference: ChEMBL document CHEMBL3227959, “2'-O-Acyl-6-thioinosine cyclic 3',5'-phosphates as prodrugs of thioinosinic acid” (J Med Chem, 1979)
pEC50: −log10 of the molar value. Active and inactive are the calls of the source. The calls are words filed in the database; no cut-off is given here.

Columns and labels:
S49 [1] = assay: Cytotoxicity against wild type mouse S49 cells assessed as growth inhibition after 72 hrs by trypan blue exclusion assay; format: functional, cell-based; details: S49, 72 h
Method in brief: (§1)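 S49 mouse T-lymphoma cells, pre-grown 24 h to keep growth exponential and asynchronous, were plated at 10^5 cells/mL in complete Dulbecco's modified Eagle medium. Agents were added in 30 mM NaHCO3. After 72 h at 37 °C, cells were counted by Coulter counter. Initial density was subtracted and growth expressed as a fraction of drug-free wells. EC50 was read from the percent-inhibition versus concentration plot, reported as mean ± SE. Trypan blue was used to check cytolysis.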

S49 [2] = assay: Cytotoxicity against HGPRTase-deficient mouse S49 cells assessed as growth inhibition after 72 hrs by trypan blue exclusion assay; format: functional, cell-based; details: S49, 72 h; method in brief: as §1
S49 [3] = assay: Cytotoxicity against HGPRTase-deficient mouse S49 cells assessed as growth inhibition at 1000 uM after 72 hrs by trypan blue exclusion assay; format: functional, cell-based; method in brief: as §1
S49 [4] = assay: Cytotoxicity against HGPRTase-deficient mouse S49 cells assessed as growth inhibition at 100 uM after 72 hrs by trypan blue exclusion assay; format: functional, cell-based; method in brief: as §1
S49 [5] = assay: Cytotoxicity against HGPRTase- and protein kinase-deficient mouse S49 cells assessed as growth inhibition; format: functional, cell-based; method in brief: as §1
S49 [6] = assay: Cytotoxicity against HGPRTase-deficient mouse S49 cells assessed as growth inhibition at 500 uM after 20 to 49 hrs by time-course study in presence of theophylline; format: functional, cell-based
Method in brief: (§2)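 Growth of HGPRTase-deficient S49 cells was followed over time with 0.5 mM agent, compared with drug-free cultures. The cAMP comparator was given with 0.2 mM theophylline.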

S49 [7] = assay: Cytotoxicity against HGPRTase-deficient mouse S49 cells assessed as growth inhibition at 500 uM after 20 to 49 hrs by time-course study; format: functional, cell-based; method in brief: as §2
S49 [8] = assay: Cytotoxicity against HGPRTase-, protein kinase- and phosphodiesterase-deficient mouse S49 cells assessed as growth inhibition; format: functional, cell-based; method in brief: as §1
S49 [9] = assay: Cytotoxicity against HGPRTase-deficient mouse S49 cells assessed as growth inhibition in presence of 4-(3-butoxy-4-methoxybenzyl)-2-imidazolone
[10] = Drug degradation in Eagle's medium containing 10 % heat-inactivated horse serum assessed as parent compound after 3 days by reverse-phase liquid chromatography; format: physicochemical; details: read-out: Stability
Method in brief: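 Agent at 0.5 mM was incubated without cells for 3 days at 37 °C in Dulbecco's modified Eagle medium with 10% heat-inactivated horse serum. Aliquots were diluted 5:1 with methanol, filtered (0.45 μm), and analysed by reverse-phase C18 LC.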

S49 [11] = assay: Cytotoxicity against HGPRTase-deficient mouse S49 cells assessed as growth inhibition in presence of theophylline
S49 [12] = assay: Cytotoxicity against wild type mouse S49 cells assessed as growth inhibition at 200 uM after 72 hrs by trypan blue exclusion assay; format: functional; details: S49, 72 h, read-out: GI; method in brief: as §1
S49 [13] = assay: Cytotoxicity against wild type mouse S49 cells assessed as growth inhibition after 24 hrs by time-course study; format: functional, cell-based
S49 [14] = assay: Cytotoxicity against HGPRTase- and protein kinase-deficient mouse S49 cells assessed as growth inhibition at 1 mM; format: functional, cell-based; method in brief: as §1

Compound	pEC50 (S49 [1])	pEC50 (S49 [2])	further results
CCCCCC(=O)O[C@@H]1[C@@H]2OP(=O)(O)OC[C@H]2O[C@H]1n1cnc2c(=S)[nH]cnc21	5.00	3.68	
CC(C)C(=O)O			growth inhibition (GI) (S49 [3]): inactive
CCCCCCCCCCCC(=O)O			growth inhibition (GI) (S49 [4]): inactive
CC(C)(C)C(=O)O[C@@H]1[C@@H]2OP(=O)(O)OC[C@H]2O[C@H]1n1cnc2c(=S)[nH]cnc21	4.48	3.63	
OC[C@H]1O[C@@H](n2cnc3c(S)ncnc32)[C@H](O)[C@@H]1O [THIOINOSINE]	6.60	3.40	
CC(=O)O[C@@H]1[C@@H]2OP(=O)(O)OC[C@H]2O[C@H]1n1cnc2c(=S)[nH]cnc21	3.68	3.18	
CCCCCC(=O)O [HEXANOATE]		< 3.00	
CCCCCCCCCCCC(=O)O[C@@H]1[C@@H]2OP(=O)(O)OC[C@H]2O[C@H]1n1cnc2c(=S)[nH]cnc21	5.00	3.96	
CCCC(=O)O[C@@H]1[C@@H]2OP(=O)(O)OC[C@H]2O[C@H]1n1cnc2c(=S)[nH]cnc21	3.86	3.37	pEC50 (S49 [5]): 3.60
CCCC(=O)Nc1ncnc2c1ncn2[C@@H]1O[C@@H]2COP(=O)(O)O[C@H]2[C@H]1OC(=O)CCC			growth inhibition (GI) (S49 [6]): Active; growth inhibition (GI) (S49 [7]): Active
CCCCCCCCCCCCCCCC(=O)O[C@@H]1[C@@H]2OP(=O)(O)OC[C@H]2O[C@H]1n1cnc2c(=S)[nH]cnc21	5.22	4.19	growth inhibition (GI) (S49 [8]): Active; growth inhibition (GI) (S49 [9]): Active; remaining at 72 h [10]: 20%; growth inhibition (GI) (S49 [11]): Active
O=P1(O)OC[C@H]2O[C@@H](n3cnc4c(=S)[nH]cnc43)[C@H](O)[C@@H]2O1	3.70	< 3.00	inhibition of growth at 200 µM (S49 [12]): 40%
CC(C)C(=O)O[C@@H]1[C@@H]2OP(=O)(O)OC[C@H]2O[C@H]1n1cnc2c(=S)[nH]cnc21	4.64	3.32	
Sc1ncnc2nc[nH]c12 [MERCAPTOPURINE ANHYDROUS]	5.10	< 3.00	growth inhibition (GI) (S49 [13]): Active
CCCCCCCCCCCCCCCCCCCCCC(=O)O[C@@H]1[C@@H]2OP(=O)(O)OC[C@H]2O[C@H]1n1cnc2c(=S)[nH]cnc21		3.92	
CCCC(=O)O[C@@H]1[C@@H]2OP(=O)(O)OC[C@H]2O[C@H]1n1cnc2c(N)ncnc21			growth inhibition (GI) (S49 [14]): inactive
CCCCCCCCCCCCCCCC(=O)O [PALMITIC ACID]		3.30	
